PGC1a acetyl inh: PGC1a acetylation modulation, inhibitor mode; inhibition, % at 15.6 µM; 350,000 compounds, 0.17% hits; U2OS PGC1a acetylation, AlphaScreen anti-acetyl-lysine; with virally co-expressed GCN5 acetyltransferase;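 active means every replicate shows inhibition of at least 40%; inconclusive means mean inhibition at least 40% but some replicate below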;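 further: 0% = neutral control wells and 100% = positive control wells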
Statin myotox sup: protects C2C12 myotubes from simvastatin toxicity | ATP luminescence, 48 h; scaled: DMSO 0, geranylgeraniol control 100 | rescue of ATP level, % at 7.49 µM | 330,000 compounds, 0.78% hits;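 active means mean ATP rescue above about 67%, or every replicate alone reaching that limit, limit read from the data, passing the limit was not always enough; inconclusive means no clear call, values can overlap the other calls; inactive means mean under the limit and some replicate under it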;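 further: myotubes were challenged with 10 µM simvastatin during compound exposure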
DENV2 CPE rescue: protects cells from dengue virus 2 cytopathic effect | DENV2-infected cells, cytopathic effect rescue, plate reader | CPE inhibition, % at 9.99 µM | 350,000 compounds, 1.7% hits; in the data active means CPE inhibition above about 20%, passing the limit was not always enough; inconclusive means no clear call, values can overlap the other calls; tested in BHK-21 cells;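 further: 0% = median of neutral control wells and 100% = median of positive control wells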
S100A4 MyoIIA: inhibitors of human S100A4 binding to myosin IIA peptide; P26447; S100A4/TAMRA-MyoIIA peptide fluorescence polarization; inhibition, % at 10.7 µM; 360,000 compounds, 0.14% hits; AID 652163;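 active means mean inhibition of at least 70% across replicates, with every replicate also reaching that level; inconclusive means mean inhibition reaches 70% but some replicates fall short; inactive means mean inhibition below 70%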
Target sequence (P26447 whole entry, looked up): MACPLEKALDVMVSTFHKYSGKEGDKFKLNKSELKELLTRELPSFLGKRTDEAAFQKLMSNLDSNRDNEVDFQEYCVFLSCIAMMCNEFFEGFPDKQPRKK
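Material: S100A4 monomer (human). Medium: Calcium-containing HEPES buffer, pH 7.2. Probe or stimulus: labelled myosin peptide probe, 5 nM. Compound dosing: one concentration per compound. Timing: polarization read 5 min after assay mix addition, stable 5–60 min. Benchmarks: DMSO as neutral control, TFP as positive control.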
SIRT5 inh: blocks human SIRT5 desuccinylation of peptide. Q9NXA8. Purified SirT5, succinyl-peptide AMC, trypsin-coupled fluorescence. inhibition, % at 15 µM. 330,000 compounds, 1.1% hits. AID 652115; in the data active means inhibition above about 15%; inconclusive means no clear call, values can overlap the other calls
Target sequence (Q9NXA8 whole entry, looked up): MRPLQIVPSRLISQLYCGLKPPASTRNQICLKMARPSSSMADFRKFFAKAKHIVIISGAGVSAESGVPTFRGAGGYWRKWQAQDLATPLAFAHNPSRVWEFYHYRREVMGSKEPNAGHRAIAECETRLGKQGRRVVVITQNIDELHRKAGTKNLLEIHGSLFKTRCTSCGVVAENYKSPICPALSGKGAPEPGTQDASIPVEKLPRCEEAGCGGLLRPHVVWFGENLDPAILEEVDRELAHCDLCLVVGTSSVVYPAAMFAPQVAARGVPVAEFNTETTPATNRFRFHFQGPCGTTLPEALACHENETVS
The depositor's hits bear a star; ? = inconclusive; · = no result given. Hits are enriched below; roughly 2.9% of the tested compounds scored in any of these assays.

SMILES	PGC1a acetyl inh	Statin myotox sup	DENV2 CPE rescue	S100A4 MyoIIA	SIRT5 inh
Cc1cccn2c(=O)c3cc(C#N)c(=N)n(CCN4CCOCC4)c3nc12	2.8	104.1*	·	·	·
CC(C)c1ccc(-n2c(-c3ccccc3)c[n+]3c2CCc2ccccc2-3)cc1	-4.5	·	0.9	6.3	-1.7
C[C@@H]1CN([C@@H](C)CO)C(=O)c2cc(C3=CCCCC3)cnc2O[C@@H]1CN(C)C(=O)Cc1ccncc1	2.7	-17.5	?	-7.1	-1.2
O=C(CC(F)(F)F)N1C[C@H]2[C@@H](c3ccccc31)[C@@H](CO)N2C(=O)c1ccncc1	7.4	-6.9	?	-41.6	4.8
CNC[C@H]1OCCCC[C@@H](C)Oc2ccc(NC(=O)Nc3c(C)noc3C)cc2C(=O)N([C@@H](C)CO)C[C@H]1C	23.7	3.1	?	1.0	8.9
CO[C@@H]1CN(C)C(=O)c2cc(NC(C)=O)ccc2OC[C@@H](C)N(Cc2ccncc2)C[C@@H]1C	3.7	1.9	-5.6	-6.2	-7.0
COc1ccc(CN(C)C[C@@H]2OCCCC[C@H](C)Oc3ccc(NC(=O)NC(C)C)cc3C(=O)N([C@H](C)CO)C[C@H]2C)cc1	1.4	16.2	4.6	-9.2	-1.2
Cc1noc(C)c1S(=O)(=O)Nc1ccc2c(c1)C(=O)N([C@H](C)CO)C[C@H](C)[C@@H](CN(C)Cc1ccc(Cl)c(Cl)c1)OCCCC[C@H](C)O2	-5.7	·	1.1	-5.6	15.5*
CC(C)(C)OC(=O)N1CCNc2ccccc2C1	3.1	95.6*	·	·	·
O=C(c1ccccc1Cc1ccccc1)N1CCN(S(=O)(=O)c2ccccc2F)CC1	·	5.5	9.6	-4.2	-0.1
COc1ccc(NC(=O)Nc2ccc3c(c2)C(=O)N([C@H](C)CO)C[C@@H](C)[C@H](CN(C)Cc2ccc(C(=O)O)cc2)OCCCC[C@@H](C)O3)cc1	-1.3	·	-3.8	4.8	3.7
COc1ccc(Cl)cc1NC(=O)CN(C)C(=O)C1COc2ccccc2O1 (centres undefined)	·	-0.2	73.5*	1.1	0.7
C[C@@H]1CN([C@@H](C)CO)S(=O)(=O)c2ccc(C#C[C@@H](C)O)cc2O[C@H]1CN(C)C(=O)C1CCC1	6.8	-2.2	0.6	7.6	1.7
C[C@H]1CCCCO[C@@H](CN(C)C)[C@@H](C)CN([C@@H](C)CO)C(=O)c2cc(NC(=O)Nc3ccc(C(F)(F)F)cc3)ccc2O1	11.8	4.6	-14.3	0.1	1.2
COc1cccc(NC(=O)N(C)C[C@@H]2OCc3cnnn3CCCC(=O)N([C@H](C)CO)C[C@H]2C)c1	8.6	-18.9	-14.2	7.2	-2.2
COc1ccc(S(=O)(=O)N2CCC(NC(=O)C(Cc3cccc(OC)c3OC)NC(C)=O)CC2)cc1 (centres undefined)	0.3	·	10.2	9.8	18.1*
Cc1cc2cc(CNC(=O)c3ccc(S(=O)(=O)N4CCCC4)cc3)ccc2n1C	4.9	5.0	10.8	121.4*	-7.9
C[C@@H]1CCCCO[C@@H](CN(C)CC2CCCCC2)[C@@H](C)CN([C@H](C)CO)C(=O)c2cc(N(C)C)ccc2O1	-0.5	-14.4	48.3*	4.9	3.3
Cc1ccc(NS(=O)(=O)c2ccc(NC(=O)C3CC3)cc2)cc1C	1.3	-8.4	1.3	-7.9	-3.4
Cc1ccc(NC(=O)Nc2ccc3c(c2)C(=O)N(C)[C@H]2CC[C@H](CC(=O)O)O[C@H]2CO3)cc1	-3.5	-6.8	1.0	0.0	-0.4
CCCSC1=C(C#N)C(c2ccccc2C)CC(=O)N1 (centres undefined)	-5.5	133.8*	·	·	·
Cc1ccc(S(=O)(=O)Nc2ccc3c(c2)C(=O)N([C@H](C)CO)C[C@@H](C)[C@H](CN(C)C(=O)Nc2cccc4ccccc24)OCCCC[C@@H](C)O3)cc1	-12.4	·	-8.0	7.7	-0.7
COc1cccc(S(=O)(=O)N[C@@H]2C=C[C@H](CC(=O)NCc3ccc(F)cc3)O[C@@H]2CO)c1	-1.2	-10.3	33.3*	9.3	10.1
O=C(c1cnn2c(C(F)F)cc(-c3ccccc3)nc12)N1CCc2ccccc21	-5.9	118.0*	3.8	2.7	0.6
Cc1ccccc1NC(=O)CC1c2ccccc2CC(C)(C)N1C (centres undefined)	82.6*	·	-4.0	1.1	-0.5
SMILES	PGC1a acetyl inh	Statin myotox sup	DENV2 CPE rescue	S100A4 MyoIIA	SIRT5 inh
C[C@@H]1CCCCO[C@H](CN(C)S(=O)(=O)c2ccc(Cl)cc2)[C@H](C)CN([C@H](C)CO)C(=O)c2cc(N(C)C)ccc2O1	-12.8	-25.9	88.6*	-45.9	4.7
Cc1ccc(OCCNC(=O)c2cccc(S(=O)(=O)NCc3ccccc3)c2)cc1	-2.7	-72.5	6.9	1.3	0.6
CCOC(=O)[C@H]1[C@H]2COc3ccc(Cl)cc3[C@@H]2N2C(=O)c3ccc(Cl)cc3NC(=O)[C@@]12C	0.6	-11.7	52.0*	0.7	-4.1
CCCc1ccc2c(C)cccc2n1	·	·	-5.1	-1.5	-0.6
O=C1c2ccccc2NC(c2ccc(-c3ccccc3F)o2)N1O (centres undefined)	·	10.7	25.0*	0.0	4.8
COCC(=O)N1CC2(CCN(Cc3ccccc3Cl)CC2)c2c([nH]c3cc(OC)ccc23)[C@H]1CO	-4.1	·	0.8	84.8*	5.4
COc1ccc(S(=O)(=O)Nc2ccc3c(c2)C(=O)N([C@@H](C)CO)C[C@H](C)[C@H](CN(C)S(=O)(=O)c2ccc(OC)cc2)OCCCC[C@@H](C)O3)cc1	-9.9	·	?	·	·
Nc1ccccc1C(=O)N=Nc1[nH]c(N)c2ccccc12	·	·	-2.9	-0.7	17.6*
C[C@@H]1CN([C@H](C)CO)S(=O)(=O)c2ccc(C#CC3CCCC3)cc2O[C@@H]1CN(C)C(=O)Cc1ccccc1	-32.9	-3.9	0.5	2.5	3.3
C[C@@H]1CN([C@H](C)CO)C(=O)c2cccc(NS(C)(=O)=O)c2O[C@H]1CN(C)Cc1ccc(C(=O)Nc2ccccc2N)cc1	5.7	·	-0.8	15.4	1.9
Cc1ccc(S(=O)(=O)N[C@@H]2CC[C@H](CC(=O)NCCN3CCCCC3)O[C@@H]2CO)cc1	-1.4	-1.6	4.2	-5.0	0.6
CNC[C@H]1Oc2ccc(NS(=O)(=O)c3ccc(Cl)cc3)cc2C(=O)N([C@H](C)CO)C[C@H]1C	-1.0	6.6	28.4*	8.0	0.5
C[C@@H]1CN([C@H](C)CO)C(=O)Cc2cc(NC(=O)Cc3cn(C)c4ccccc34)ccc2O[C@@H]1CN(C)Cc1ccccc1	·	47.8	9.9	21.9	6.0
O=C(Nc1nc(-c2ccccn2)cs1)c1ccc([N+](=O)[O-])o1	-11.1	240.5*	-4.7	-6.3	-0.8
CCOC(=O)C1=C(C)N[C@@]2(O)c3ccccc3C(=O)[C@@]12O	2.8	129.7*	·	7.9	·
CCCNC(=O)N1CC[C@@H]2[C@H]1c1cc(-c3ccc(F)cc3)ccc1N(C)[C@H]2CO	-0.8	10.7	?	56.9	-4.4
COc1ccccc1C=NNC(=O)C(=O)NN=Cc1ccccc1OC	6.1	-0.2	5.5	-2.1	·

Screening data as filed in PubChem BioAssay.
